Measured values published in ChEMBL document CHEMBL1821638, “Targeting the human malaria parasite Plasmodium falciparum: in vitro identification of a new antiplasmodial hit in 4-phenoxy-2-trichloromethylquinazoline series” (Eur J Med Chem, 2011).
Active and inactive are the calls of the source. The rule behind the calls is not given here.

Test system: Salmonella typhimurium
Assay: Mutagenic activity in Salmonella Typhimurium TA100 assessed as number of spontaneous and drug-induced revertants at 25 to 125 nM after 48 hrs by Ames test
Type: toxicity, organism-based
Details: salmonella enterica subsp. enterica serovar typhimurium, 0.125 µM
In short: (§1)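 Salmonella tester strains grown overnight in nutrient broth. Compound in DMSO added to 0.1 mL culture and preincubated 1 h at 37 °C with shaking, in duplicate. Mixed with 2 mL molten top agar and plated on Vogel-Bonner minimal agar. After 48 h at 37 °C, spontaneous and induced revertants per plate counted for each dose by laser colony counter, against negative controls.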

SMILES | Activity
COc1cccc2c1C(=O)c1c(O)c3c(c(O)c1C2=O)C[C@@](O)(C(=O)CO)C[C@@H]3O[C@H]1C[C@H](N)[C@H](O)[C@H](C)O1 [DOXORUBICIN] | Toxic

Test system: Salmonella typhimurium
Assay: Mutagenic activity in Salmonella Typhimurium TA102 assessed as number of spontaneous and drug-induced revertants at 25 to 125 nM after 48 hrs by Ames test
Type: toxicity, organism-based
Details: salmonella enterica subsp. enterica serovar typhimurium, 0.125 µM
In short: as §1

SMILES | Activity
COc1cccc2c1C(=O)c1c(O)c3c(c(O)c1C2=O)C[C@@](O)(C(=O)CO)C[C@@H]3O[C@H]1C[C@H](N)[C@H](O)[C@H](C)O1 [DOXORUBICIN] | Toxic

Test system: Plasmodium falciparum
Assay: Antiplasmodial activity against chloroquine, pyrimethamine and proguanil-resistant Plasmodium falciparum W2 infected in human A positive erythrocytes at > 50 uM after 72 hrs by SYBR Green I assay
Type: functional, organism-based
Details: not given
In short: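 W2 strain kept in continuous culture in A+ human erythrocytes at 2.5% hematocrit. Medium was RPMI 1640 with 25 mM HEPES, 25 mM NaHCO3 and 10% A+ human serum, at 37 °C under 5% O2/5% CO2/90% N2, parasitaemia 1–6%. Drug exposure 72 h. Lysis buffer with SYBR Green I, saponin and Triton X-100, 15 min at 37 °C. Fluorescence read at ex 497/em 520 nm. IC50 by non-linear regression, mean of three independent experiments.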

SMILES | Activity
Oc1nc(C(Cl)(Cl)Cl)nc2ccccc12 | inactive

Test system: HepG2
Assay: Cytotoxicity against human HepG2 cells at > 125 uM after 72 hrs by MTT assay
Type: cell-based
Details: hepg2, 72 h
In short: (§2)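 HepG2 or HFF cells seeded in RPMI with 10% foetal bovine serum, L-glutamine and penicillin/streptomycin, 37 °C, 6% CO₂; after 24 h, medium with various compound concentrations added for 72 h. Wells checked microscopically for precipitate. MTT in serum-free medium 2 h at 37 °C, formazan dissolved in DMSO, absorbance at 570 nm (630 nm reference). Viability as percent of untreated control; doxorubicin reference.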

SMILES | Activity
Clc1nc(C(Cl)(Cl)Cl)nc2ccccc12 | Non-toxic

Test system: not listed separately
Assay: Solubility of the compound
Type: physicochemical
Details: not given

SMILES | solubility
O=[N+]([O-])c1ccccc1Oc1nc(C(Cl)(Cl)Cl)nc2ccccc12 | Insoluble
O=[N+]([O-])c1ccc(Oc2nc(C(Cl)(Cl)Cl)nc3ccccc23)cc1 | Insoluble

Test system: Plasmodium falciparum
Assay: Antiplasmodial activity against chloroquine, pyrimethamine and proguanil-resistant Plasmodium falciparum W2 infected in human A positive erythrocytes after 72 hrs by SYBR Green I assay
Type: functional, organism-based
Details: W2, 72 h

SMILES | IC50
ClC(Cl)(Cl)c1nc(Oc2cccc3ccccc23)c2ccccc2n1 | 3.9 µM
Fc1cccc(Oc2nc(C(Cl)(Cl)Cl)nc3ccccc23)c1 | 2.3 µM
Clc1ccccc1Oc1nc(C(Cl)(Cl)Cl)nc2ccccc12 | 4.4 µM
FC(F)(F)c1ccccc1Oc1nc(C(Cl)(Cl)Cl)nc2ccccc12 | 3.3 µM
ClC(Cl)(Cl)c1nc(Oc2ccc3ccccc3c2)c2ccccc2n1 | 2.3 µM
C[C@H]1c2cccc(O)c2C(=O)C2=C(O)[C@]3(O)C(=O)C(C(N)=O)=C(O)[C@@H](N(C)C)[C@@H]3[C@@H](O)[C@@H]21.O [DOXYCYCLINE] | 4.8 µM
COc1cccc(Oc2nc(C(Cl)(Cl)Cl)nc3ccccc23)c1 | 1.9 µM
Clc1cccc(Oc2nc(C(Cl)(Cl)Cl)nc3ccccc23)c1 | 2.4 µM
O=[N+]([O-])c1cccc(Oc2nc(C(Cl)(Cl)Cl)nc3ccccc23)c1 | 3 µM
ClC(Cl)(Cl)c1nc(Oc2ccccc2)c2ccccc2n1 | 3.1 µM
FC(F)(F)c1nc(Oc2ccc(Cl)cc2)c2ccccc2n1 | 68 µM
Cc1nc(Oc2ccc(Cl)cc2)c2ccccc2n1 | 28 µM
Fc1ccccc1Oc1nc(C(Cl)(Cl)Cl)nc2ccccc12 | 5 µM
COc1ccc(Oc2nc(C(Cl)(Cl)Cl)nc3ccccc23)cc1 | 2.9 µM
FC(F)(F)c1ccc(Oc2nc(C(Cl)(Cl)Cl)nc3ccccc23)cc1 | 1.8 µM
O=[N+]([O-])c1ccccc1Oc1nc(C(Cl)(Cl)Cl)nc2ccccc12 | 4.9 µM
Cc1ccccc1Oc1nc(C(Cl)(Cl)Cl)nc2ccccc12 | 5.5 µM
COc1ccccc1Oc1nc(C(Cl)(Cl)Cl)nc2ccccc12 | 6 µM
O=[N+]([O-])c1ccc(Oc2nc(C(Cl)(Cl)Cl)nc3ccccc23)cc1 | 3.5 µM
Cc1cccc(Oc2nc(C(Cl)(Cl)Cl)nc3ccccc23)c1 | 2.9 µM
Cc1ccc(Oc2nc(C(Cl)(Cl)Cl)nc3ccccc23)cc1C | 3.3 µM
Fc1ccc(Oc2nc(C(Cl)(Cl)Cl)nc3ccccc23)cc1 | 2.4 µM
Cc1ccc(Oc2nc(C(Cl)(Cl)Cl)nc3ccccc23)cc1 | 3.2 µM
FC(F)(F)c1cccc(Oc2nc(C(Cl)(Cl)Cl)nc3ccccc23)c1 | 2.3 µM

Test system: not listed separately
Assay: Cytotoxicity against human HepG2 cells after 72 hrs by MTT assay
Type: cell-based
Details: not given
In short: as §2

SMILES | CC50 at 72 h
ClC(Cl)(Cl)c1nc(Oc2cccc3ccccc23)c2ccccc2n1 | 2.4 µM
Fc1cccc(Oc2nc(C(Cl)(Cl)Cl)nc3ccccc23)c1 | 41.7 µM
Clc1ccccc1Oc1nc(C(Cl)(Cl)Cl)nc2ccccc12 | 33.6 µM
FC(F)(F)c1ccccc1Oc1nc(C(Cl)(Cl)Cl)nc2ccccc12 | 34.9 µM
COc1cccc2c1C(=O)c1c(O)c3c(c(O)c1C2=O)C[C@@](O)(C(=O)CO)C[C@@H]3O[C@H]1C[C@H](N)[C@H](O)[C@H](C)O1 [DOXORUBICIN] | 0.2 µM
ClC(Cl)(Cl)c1nc(Oc2ccc3ccccc3c2)c2ccccc2n1 | 3.6 µM
CCc1nc(N)nc(N)c1-c1ccc(Cl)cc1 [PYRIMETHAMINE] | 7.1 µM
C[C@H]1c2cccc(O)c2C(=O)C2=C(O)[C@]3(O)C(=O)C(C(N)=O)=C(O)[C@@H](N(C)C)[C@@H]3[C@@H](O)[C@@H]21.O [DOXYCYCLINE] | 20 µM
Oc1nc(C(Cl)(Cl)Cl)nc2ccccc12 | 21 µM
COc1cccc(Oc2nc(C(Cl)(Cl)Cl)nc3ccccc23)c1 | 0.6 µM
Clc1cccc(Oc2nc(C(Cl)(Cl)Cl)nc3ccccc23)c1 | 26.1 µM
O=[N+]([O-])c1cccc(Oc2nc(C(Cl)(Cl)Cl)nc3ccccc23)c1 | 36.3 µM
ClC(Cl)(Cl)c1nc(Oc2ccccc2)c2ccccc2n1 | 50 µM
FC(F)(F)c1nc(Oc2ccc(Cl)cc2)c2ccccc2n1 | 72 µM
Cc1nc(Oc2ccc(Cl)cc2)c2ccccc2n1 | 26 µM
Fc1ccccc1Oc1nc(C(Cl)(Cl)Cl)nc2ccccc12 | 38.3 µM
COc1ccc(Oc2nc(C(Cl)(Cl)Cl)nc3ccccc23)cc1 | 34.1 µM
FC(F)(F)c1ccc(Oc2nc(C(Cl)(Cl)Cl)nc3ccccc23)cc1 | 29.6 µM
O=[N+]([O-])c1ccccc1Oc1nc(C(Cl)(Cl)Cl)nc2ccccc12 | > 8 µM
Cc1ccccc1Oc1nc(C(Cl)(Cl)Cl)nc2ccccc12 | 25.1 µM
COc1ccccc1Oc1nc(C(Cl)(Cl)Cl)nc2ccccc12 | 6.7 µM
O=[N+]([O-])c1ccc(Oc2nc(C(Cl)(Cl)Cl)nc3ccccc23)cc1 | > 16 µM
Cc1cccc(Oc2nc(C(Cl)(Cl)Cl)nc3ccccc23)c1 | 7.6 µM
Cc1ccc(Oc2nc(C(Cl)(Cl)Cl)nc3ccccc23)cc1C | 29 µM
Fc1ccc(Oc2nc(C(Cl)(Cl)Cl)nc3ccccc23)cc1 | 29.5 µM
Cc1ccc(Oc2nc(C(Cl)(Cl)Cl)nc3ccccc23)cc1 | 42.8 µM
FC(F)(F)c1cccc(Oc2nc(C(Cl)(Cl)Cl)nc3ccccc23)c1 | 25.1 µM

Test system: not listed separately
Assay: Selectivity index, ratio of CC50 for human HepG2 cells to IC50 for chloroquine, pyrimethamine and proguanil-resistant Plasmodium falciparum W2
Type: functional
Details: not given

SMILES | Ratio CC50/IC50
ClC(Cl)(Cl)c1nc(Oc2cccc3ccccc23)c2ccccc2n1 | 0.6
Fc1cccc(Oc2nc(C(Cl)(Cl)Cl)nc3ccccc23)c1 | 18.1
Clc1ccccc1Oc1nc(C(Cl)(Cl)Cl)nc2ccccc12 | 7.6
FC(F)(F)c1ccccc1Oc1nc(C(Cl)(Cl)Cl)nc2ccccc12 | 10.6
ClC(Cl)(Cl)c1nc(Oc2ccc3ccccc3c2)c2ccccc2n1 | 1.6
C[C@H]1c2cccc(O)c2C(=O)C2=C(O)[C@]3(O)C(=O)C(C(N)=O)=C(O)[C@@H](N(C)C)[C@@H]3[C@@H](O)[C@@H]21.O [DOXYCYCLINE] | 4.2
Oc1nc(C(Cl)(Cl)Cl)nc2ccccc12 | <0.42
Clc1nc(C(Cl)(Cl)Cl)nc2ccccc12 | >2.3
COc1cccc(Oc2nc(C(Cl)(Cl)Cl)nc3ccccc23)c1 | 0.3
Clc1cccc(Oc2nc(C(Cl)(Cl)Cl)nc3ccccc23)c1 | 10.9
O=[N+]([O-])c1cccc(Oc2nc(C(Cl)(Cl)Cl)nc3ccccc23)c1 | 12.1
ClC(Cl)(Cl)c1nc(Oc2ccccc2)c2ccccc2n1 | 16
FC(F)(F)c1nc(Oc2ccc(Cl)cc2)c2ccccc2n1 | 1.1
Cc1nc(Oc2ccc(Cl)cc2)c2ccccc2n1 | 0.9
Fc1ccccc1Oc1nc(C(Cl)(Cl)Cl)nc2ccccc12 | 7.7
COc1ccc(Oc2nc(C(Cl)(Cl)Cl)nc3ccccc23)cc1 | 11.8
FC(F)(F)c1ccc(Oc2nc(C(Cl)(Cl)Cl)nc3ccccc23)cc1 | 16.4
O=[N+]([O-])c1ccccc1Oc1nc(C(Cl)(Cl)Cl)nc2ccccc12 | >1.6
Cc1ccccc1Oc1nc(C(Cl)(Cl)Cl)nc2ccccc12 | 4.6
COc1ccccc1Oc1nc(C(Cl)(Cl)Cl)nc2ccccc12 | 1.1
O=[N+]([O-])c1ccc(Oc2nc(C(Cl)(Cl)Cl)nc3ccccc23)cc1 | >4.6
Cc1cccc(Oc2nc(C(Cl)(Cl)Cl)nc3ccccc23)c1 | 2.6
Cc1ccc(Oc2nc(C(Cl)(Cl)Cl)nc3ccccc23)cc1C | 8.8
Fc1ccc(Oc2nc(C(Cl)(Cl)Cl)nc3ccccc23)cc1 | 12.3
Cc1ccc(Oc2nc(C(Cl)(Cl)Cl)nc3ccccc23)cc1 | 13.4
FC(F)(F)c1cccc(Oc2nc(C(Cl)(Cl)Cl)nc3ccccc23)c1 | 10.9

Test system: Toxoplasma gondii
Assay: Antiparasitic activity against Toxoplasma gondii PRU tachyzoites harboring beta-Gal gene infected in human HFF cells after 72 hrs by microtiter plate based assay
Type: functional, cell-based
Details: not given
In short: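 T. gondii PRU-b-Gal tachyzoites kept by serial passage in confluent human foreskin fibroblast (HFF) monolayers. Compounds in DMSO (final <0.5% v/v) added at various concentrations in triplicate. Controls: DMSO-treated, pyrimethamine, and uninfected drug-free monolayers. Incubated 72 h at 37 °C, 6% CO2. Read by colorimetric microtiter assay.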

SMILES | IC50
CCc1nc(N)nc(N)c1-c1ccc(Cl)cc1 [PYRIMETHAMINE] | 1.1 µM

Test system: not listed separately
Assay: Cytotoxicity against human HFF cells after 72 hrs by MTT assay
Type: cell-based
Details: not given
In short: as §2

SMILES | CC50 at 72 h
COc1cccc2c1C(=O)c1c(O)c3c(c(O)c1C2=O)C[C@@](O)(C(=O)CO)C[C@@H]3O[C@H]1C[C@H](N)[C@H](O)[C@H](C)O1 [DOXORUBICIN] | 0.03 µM
CCc1nc(N)nc(N)c1-c1ccc(Cl)cc1 [PYRIMETHAMINE] | > 50 µM

Test system: Salmonella typhimurium
Assay: Mutagenic activity in Salmonella Typhimurium TA97a assessed as number of spontaneous and drug-induced revertants at 25 to 125 nM after 48 hrs by Ames test
Type: toxicity, organism-based
Details: salmonella enterica subsp. enterica serovar typhimurium, 0.125 µM
In short: as §1

SMILES | Activity
COc1cccc2c1C(=O)c1c(O)c3c(c(O)c1C2=O)C[C@@](O)(C(=O)CO)C[C@@H]3O[C@H]1C[C@H](N)[C@H](O)[C@H](C)O1 [DOXORUBICIN] | Toxic

Test system: Salmonella typhimurium
Assay: Mutagenic activity in Salmonella Typhimurium TA98 assessed as number of spontaneous and drug-induced revertants at 25 to 125 nM after 48 hrs by Ames test
Type: toxicity, organism-based
Details: salmonella enterica subsp. enterica serovar typhimurium, 0.125 µM
In short: as §1

SMILES | Activity
COc1cccc2c1C(=O)c1c(O)c3c(c(O)c1C2=O)C[C@@](O)(C(=O)CO)C[C@@H]3O[C@H]1C[C@H](N)[C@H](O)[C@H](C)O1 [DOXORUBICIN] | Toxic
